Data as given in PubChem BioAssay.
Calls of active or inactive are those of the source.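 The calls were made as follows, unless noted: active = inhibition at or above 50% at 10 µM; inactive = inhibition below 50%.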

Key:
[1] = inhibitors of TNFa-induced NFkB p65 translocation, primary screen, imaging, HUVEC, MLSMR starter and 10KST1 sets (AID 438;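 active = inhibition above 20% together with a positive visual image hit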;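 also: compound added about 3h40 before a 20 min TNFalpha stimulation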;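 as to inhibition: signal is the nuclear over cytoplasmic p65 intensity ratio per well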); settings: HUVEC TNFa-induced p65 nuclear translocation; cell count: measured here: nuclei count (cytotoxicity indicator), at 2.08 µM; inhibition: at 2 µM, stronger effect = higher value, 0% TNFa-plus-vehicle, 100% no-TNFa wells
[2] = reduction of polyQ htt aggregates in cells – imaging, exon1htt(103Q)mCFP cells, high-content imaging, primary screen (AID 483;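 active = visual image review flags a hit and inhibition of aggregation exceeds 20%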;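 also: compound exposure lasted 3 days before fixation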;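 as to nuclei count: percent of the per-plate median nuclei count of sample wells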); settings: exon1htt(103Q)mCFP cell line, aggregate imaging, at 2 µM; inhibition of aggregation: stronger effect = higher value; nuclei count: measured here: cell count, toxicity
[3] = endothelial E-selectin expression blockers – imaging, HUVEC, immunofluorescence, MLSMR starter and 10KST1 sets, primary screen (AID 487;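 active = visually confirmed hit in the image check and inhibition above 20%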;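 as to inhibition: signal is fraction of cell area covered by stained E-selectin grains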;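 as to nuclei count: 100% = median nuclei count of all wells on the same plate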); settings: HUVEC TNFalpha-induced E-selectin immunofluorescence imaging, at 2 µM; inhibition: stronger effect = higher value; nuclei count: measured here: cell number, toxicity
[4] = target: Voltage-gated potassium channel subunit beta-2 (Rattus norvegicus) (UniProt P62483); experiment: inhibitors of rat Kvbeta2 reductase activity – biochemical, NADPH fluorescence, primary screen (AID 622;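 active = fluorescence slope higher than the sample average by over 3 SD, cut at about -0.22 in these data, passing the limit was not always enough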;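 also: slope of raw intensity against log time taken from 70 to 1610 s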); settings: recombinant KvBeta, 4-cyanobenzaldehyde reduction, at 10 µM, stronger effect = higher value
Voltage-gated potassium channel subunit beta-2 (Rattus norvegicus), sequence (P62483 whole entry, looked up): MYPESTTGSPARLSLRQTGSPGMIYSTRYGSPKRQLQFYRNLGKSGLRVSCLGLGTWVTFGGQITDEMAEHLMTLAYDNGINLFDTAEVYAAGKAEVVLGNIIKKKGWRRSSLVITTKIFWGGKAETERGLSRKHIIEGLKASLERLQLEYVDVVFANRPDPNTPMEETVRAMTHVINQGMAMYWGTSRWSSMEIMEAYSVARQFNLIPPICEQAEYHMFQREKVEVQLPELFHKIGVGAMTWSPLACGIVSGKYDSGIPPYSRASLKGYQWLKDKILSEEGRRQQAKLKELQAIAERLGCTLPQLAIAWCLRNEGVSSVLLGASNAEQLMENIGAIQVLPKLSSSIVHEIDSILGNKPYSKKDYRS

[5] = target: Voltage-gated potassium channel subunit beta-2 (Rattus norvegicus) (UniProt P62483); experiment: enhancers of rat Kvbeta2 NADPH turnover – biochemical, NADPH fluorescence, primary screen (AID 623;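 active = NADPH fluorescence slope more negative than the mean of all samples by about 3 SD, 99.7% confidence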;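 also: fluorescence intensity change per second fitted from 20 to 320 s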); settings: Recombinant KvBeta, NADPH fluorescence decrease slope, 10 min; at 10 µM; stronger effect = lower value
[6] = target: Muscarinic acetylcholine receptor M4 (Homo sapiens) (UniProt P08173); experiment: M4-linked GIRK flux change, two-sided – cell-based, HEK293 M4/GIRK, thallium flux, BTC-AM, M4 allosteric agonist project, primary screen (AID 625;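 active = fluorescence slope after compound addition differing from the mean of all tested samples at 99.7% confidence, mostly higher but some lower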;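 also: thallium influx through GIRK channels coupled to M4 in HEK293 cells with BTC-AM dye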); settings: at 10 µM, actives lie on both sides
Muscarinic acetylcholine receptor M4 (Homo sapiens), sequence (P08173 whole entry, looked up): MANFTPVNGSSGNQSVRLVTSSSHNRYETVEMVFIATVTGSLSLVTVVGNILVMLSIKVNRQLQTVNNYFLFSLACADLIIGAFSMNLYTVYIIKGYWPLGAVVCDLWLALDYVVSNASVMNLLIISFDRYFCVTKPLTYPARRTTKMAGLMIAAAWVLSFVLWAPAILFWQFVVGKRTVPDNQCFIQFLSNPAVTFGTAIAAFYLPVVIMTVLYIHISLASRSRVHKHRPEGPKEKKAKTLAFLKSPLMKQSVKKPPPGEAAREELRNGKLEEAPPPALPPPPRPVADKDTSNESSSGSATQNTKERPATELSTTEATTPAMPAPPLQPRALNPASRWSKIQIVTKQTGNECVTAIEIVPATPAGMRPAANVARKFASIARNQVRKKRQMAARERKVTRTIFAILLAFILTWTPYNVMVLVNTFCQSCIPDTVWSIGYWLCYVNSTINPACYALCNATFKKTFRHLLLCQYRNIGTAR
Outline: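 Material – HEK293 cells with M4 receptor and GIRK channels · Buffer or medium – pH 7.3 thallium assay buffer · Doses – one dose, 10 µM final · Timing – cells overnight at 37 °C, BTC-AM loading 1 h, reads 2 min total · Measured by – kinetic fluorescence with BTC-AM dye · Controls – carbachol and DMSO controls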

[7] = blockers of RIG-like receptor reporter activation – cell-based, Sendai virus stimulus, luciferase, 10K MLSCN set, TLR/RLR signaling modifier project, primary screen (AID 602276); settings: HEK293 RL24 IRF3 luciferase reporter, at 10 µM, stronger effect = higher value;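 also: firefly luciferase from ISG56 promoter only with Renilla not read in this screen; 0% = Sendai virus plus DMSO and 100% = medium plus DMSO without virus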
[8] = TLR3 IRF3 reporter activation blockers – cell-based, poly I:C stimulus, luciferase, 10K MLSCN set, primary screen (AID 602277;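 active = inhibition of the reporter signal at or above 50%; inactive = inhibition below 50%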); settings: HEK293-TLR3 RL24 IRF3 luciferase reporter, at 10 µM, stronger effect = higher value
[9] = target: Alpha-2C adrenergic receptor (Homo sapiens) (UniProt P18825); experiment: compounds altering alpha2C-coupled GIRK flux – cell-based, HEK293 alpha2C/GIRK1/2, thallium flux, primary screen (AID 624;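 active = fluorescence slope after compound addition differing from the mean of all screened samples at 99.7% confidence, in either direction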;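 also: slope of fluorescence ratio to pre-addition baseline per second over 15 to 24 s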); settings: thallium flux BTC fluorescence, at 10 µM, actives lie on both sides
Alpha-2C adrenergic receptor (Homo sapiens), sequence (P18825 whole entry, looked up): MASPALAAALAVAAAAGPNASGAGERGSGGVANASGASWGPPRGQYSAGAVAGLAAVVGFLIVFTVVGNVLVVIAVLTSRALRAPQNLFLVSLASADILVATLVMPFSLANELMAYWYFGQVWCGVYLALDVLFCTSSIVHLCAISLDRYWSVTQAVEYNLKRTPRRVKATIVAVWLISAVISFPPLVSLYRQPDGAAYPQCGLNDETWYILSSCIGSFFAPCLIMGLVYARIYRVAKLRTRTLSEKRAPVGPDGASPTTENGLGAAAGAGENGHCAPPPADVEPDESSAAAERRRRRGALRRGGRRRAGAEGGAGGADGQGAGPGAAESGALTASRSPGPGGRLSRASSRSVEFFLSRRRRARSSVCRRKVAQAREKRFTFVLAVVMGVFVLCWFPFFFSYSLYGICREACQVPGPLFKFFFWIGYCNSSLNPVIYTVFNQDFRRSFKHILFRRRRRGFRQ

[10] = inhibitors of larval lipid processing in zebrafish, primary screen, whole organism, PED6 fluorescence, gall bladder and intestine (AID 686;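 active = a full or partial loss of lipid-probe fluorescence in the fish gall bladder, intestine or both, judged by eye; inactive = no fluorescence loss, or compound toxic to the fish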;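 also: larvae 5 to 7 days old with five fish per well; signal comes from phospholipase A2 cleavage of quenched PED6 carried via bile; overnight exposure to compound and PED6 before scoring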); settings: Zebrafish larvae PED6 lipid processing, fluorescence scoring; screened at 20 µM (by protocol)
Outline: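 system = live zebrafish larvae aged 5-7 days, whole organism | probe or stimulus = ingested quenched lipid PED6 at 100 nM | doses = 20 µM single dose | timing = overnight exposure | detection = fluorescence microscopy with visual scoring of gall bladder and intestine | read-out = visual per-well fluorescence inhibition score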

| SMILES | cell count [1] | inhibition [1] | inhibition of aggregation [2] | nuclei count [2] | inhibition [3] | nuclei count [3] | fluorescence slope [4] | NADPH fluorescence slope [5] | fluorescence slope [6] | inhibition [7] | inhibition [8] | slope [9] | outcome [10] |
| --- | --- | --- | --- | --- | --- | --- | --- | --- | --- | --- | --- | --- | --- |
| Cc1ccc(-c2cc(C(F)F)nc(N3CCC(C)CC3)n2)cc1 | 653 | -35.4% (inactive) | -11.6% (inactive) | 102% | -81.9% (inactive) | 117% | -0.432 (inactive) | -1.2e-05 (inactive) | 0.00777 (inactive) | 4.72% (inactive) | -1.99% (inactive) | – | – |
| COCCCNC(=O)C1CCCN(C(=O)Nc2ccc(OC)cc2)C1 (stereo unspecified) | 675 | -14.8% (inactive) | -11.8% (inactive) | 107% | 52.7% (inactive) | 49.2% | -0.315 (inactive) | -5.2e-05 (inactive) | 0.007 (inactive) | 16.2% (inactive) | 4.9% (inactive) | – | – |
| O=C(O)C1CC(=O)N(c2ccc(OCc3ccccc3Cl)cc2)C1 (stereo unspecified) | 339 | -2.2% (inactive) | 12.7% (inactive) | 97.1% | -95.2% (inactive) | 94.8% | -0.644 (inactive) | 4e-05 (inactive) | 0.0043 (inactive) | 18.4% (inactive) | 23.2% (inactive) | – | – |
| Cc1ccc(Cn2nnc3c(=O)[nH]c(C4CCN(S(=O)(=O)c5ccc(F)cc5)CC4)nc32)cc1 | 436 | 9.4% (inactive) | 11.5% (inactive) | 107% | – | 153% | -0.584 (inactive) | 1.2e-05 (inactive) | 0.00687 (inactive) | 0.788% (inactive) | -11.3% (inactive) | – | – |
| Cc1cc(S(=O)(=O)N2CCN(c3ncccn3)CC2)ccc1-n1cnnn1 | 402 | 7.9% (inactive) | -13.8% (inactive) | 101% | – | 149% | -0.393 (inactive) | -1e-05 (inactive) | – | -6.32% (inactive) | 0.356% (inactive) | 0.00528 (inactive) | inactive |
| CCOC(=O)c1[nH]c(C)c(C(=O)Nc2ccc(C)c(Cl)c2)c1C | 661 | 0.3% (inactive) | -3.4% (inactive) | 97.4% | -7.5% (inactive) | 96.5% | -0.446 (inactive) | 1.5e-05 (inactive) | 0.00769 (inactive) | 11.7% (inactive) | 11.2% (inactive) | – | – |
| Cc1c(NC(=O)C(C)OC(=O)C(NC(=O)c2ccco2)C(C)C)c(=O)n(-c2ccccc2)n1C (stereo unspecified) | 419 | -8% (inactive) | -12.5% (inactive) | 105% | -25.3% (inactive) | 106% | -0.276 (inactive) | -5.3e-05 (inactive) | 0.00712 (inactive) | 10.2% (inactive) | 14.1% (inactive) | – | – |
| Cc1c(Cc2ccccc2)sc(N)c1C(N)=O | 335 | -13% (inactive) | -0.8% (inactive) | 115% | -32.2% (inactive) | 113% | -0.574 (inactive) | -2.6e-06 (inactive) | 0.00569 (inactive) | 9.38% (inactive) | 10.8% (inactive) | – | – |
| Nc1nc2sc3c(c2c(=O)s1)CCCC3 | 194 | 0.2% (inactive) | -15.1% (inactive) | 55.3% | 18.8% (inactive) | 90.7% | -0.525 (inactive) | -0.0002 (inactive) | 0.00365 (inactive) | -10.3% (inactive) | -23.7% (inactive) | – | – |
| O=C(O)COc1ccc(Oc2ccccc2)cc1 | 357 | 0.5% (inactive) | 0.7% (inactive) | 103% | -8.6% (inactive) | 112% | -0.567 (inactive) | 1.9e-05 (inactive) | 0.00744 (inactive) | 3.08% (inactive) | 9.93% (inactive) | – | – |
| CC(=O)Nc1ccc(S(=O)(=O)N2CCSC2c2ccccc2)cc1 (stereo unspecified) | 241 | -12.1% (inactive) | -8.7% (inactive) | 106% | -34.7% (inactive) | 76.2% | -0.552 (inactive) | -3.6e-05 (inactive) | 0.00574 (inactive) | 18.3% (inactive) | 22% (inactive) | – | – |
| O=C(Nc1nc(-c2ccccc2)cs1)C1CCCO1 (stereo unspecified) | 440 | 9.4% (inactive) | -2.5% (inactive) | 102% | – | 156% | -0.409 (inactive) | -5.9e-05 (inactive) | – | -12.1% (inactive) | 98.1% (active) | 0.00563 (inactive) | inactive |
| O=C(Cc1c[nH]c2ccccc12)N1CCc2ccccc21 | 236 | 2.1% (inactive) | 6.4% (inactive) | 90% | -28.8% (inactive) | 93.8% | -0.582 (inactive) | -1e-05 (inactive) | 0.00443 (inactive) | -4.15% (inactive) | -44.5% (inactive) | – | – |
| Cc1cc2ncn(C(=O)N3CCOCC3)c2cc1C | 309 | -2.5% (inactive) | 27.9% (inactive) | 97.2% | -61.7% (inactive) | 122% | -0.572 (inactive) | -3.6e-05 (inactive) | 0.00619 (inactive) | 4.38% (inactive) | 3.06% (inactive) | – | – |
| COCCCNCC(=O)Nc1ccc(OC(F)(F)F)cc1 | 363 | 14.4% (inactive) | -4.3% (inactive) | 89.5% | – | 119% | -0.403 (inactive) | -4.5e-05 (inactive) | – | -4.19% (inactive) | -0.468% (inactive) | 0.00627 (inactive) | inactive |
| O=C(Cn1c(=O)n(Cc2ccc3c(c2)OCO3)c(=O)c2ccccc21)N1CCCc2ccccc21 | 680 | -6.8% (inactive) | -11.1% (inactive) | 87.9% | -22.2% (inactive) | 109% | -0.595 (inactive) | -6.4e-06 (inactive) | 0.00433 (inactive) | 21.3% (inactive) | 26.4% (inactive) | – | – |
| Cc1ccc(S(=O)(=O)N(CC(=O)N2CCOCC2)CC(=O)N2CCOCC2)cc1 | 676 | -9% (inactive) | -5.6% (inactive) | 108% | -163% (inactive) | 106% | -0.486 (inactive) | -1.3e-05 (inactive) | 0.00519 (inactive) | 13% (inactive) | 27.1% (inactive) | – | – |
